From publication PMC2741010 (Biochemistry, 2009) come the findings set out here.

What all share (assay): 3′-CMP titration followed by 1H-15N HSQC, NMR line shape analysis
In experiment [1] the target is T1, WT RNase A (Bos taurus, UniProt P61823).
T1 sequence (P61823 27-150): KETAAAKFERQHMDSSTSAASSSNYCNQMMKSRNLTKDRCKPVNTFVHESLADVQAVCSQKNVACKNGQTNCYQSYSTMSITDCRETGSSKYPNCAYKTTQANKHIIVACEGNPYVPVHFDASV
In kind it is binding, bovine. Particulars: for koff: global two-state fit of residues, 298 K, pH 6.4. Summed up:
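Each point recorded as a 1H-15N sensitivity-enhanced HSQC at 11.7 T, with spectral widths of 1600 Hz (t1) and 7000 Hz (t2). Kd and koff were taken from NMR line-shape fits of backbone amide shift changes.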

Experiment [2] deals with T2, RNase A (H48A) (Bos taurus, UniProt P61823, H74A).
T2 sequence (P61823 27-150 H74A): T1 sequence (P61823 27-150) with H48A
In kind it is binding.

For experiment [3], the target named is T3, RNase AECP (RNase A with loop 1 from ECP) (Bos taurus, UniProt P61823, DEL40-47/INS50PP/S49L/Y51R).
T3 sequence (P61823 with tags, fused parts or gaps DEL40-47/S49L/INS50PP/Y51R): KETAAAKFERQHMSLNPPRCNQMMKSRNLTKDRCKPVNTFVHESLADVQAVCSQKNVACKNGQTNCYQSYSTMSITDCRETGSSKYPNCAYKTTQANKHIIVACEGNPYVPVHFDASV
The experiment is classed as binding.

Where a chain is given by its changes, count along the chain named. Several values for one entry are separate records, joined by “and”; a condition that tells them apart may be missing. Equal values may be shown once.

In the case of `Nc1ccn([C@@H]2O[C@H](CO)[C@@H](OP(=O)(O)O)[C@H]2O)c(=O)n1` [3′-CMP, cytidine-3′-monophosphate], the Kd (in general, a measure of binding affinity in units of concentration) in experiment [1] came to 74 ± 2 µM; in experiment [2], 895 ± 50 µM; in experiment [3] it was 300 ± 16 µM. The off-rate (koff) (usually a measure of how fast the partners let go of each other) in experiment [1] (WT RNase A) was 1155 ± 120 s⁻¹; in experiment [1] (pH 6.4, WT RNase A), around 1200 s⁻¹; in experiment [2] (pH 6.4), 142 ± 19 s⁻¹; in experiment [3] (pH 6.4) it was 96 ± 9 s⁻¹. For the same compound, the kon in experiment [1] (WT RNase A, kon determined from koff/Kd) is reported as 1.56 × 10^7 ± 1.67 × 10^6 M^−^1s^−^1; in experiment [2] (RNase A H48A mutant, kon determined from koff/Kd) it was 1.59 × 10^5 ± 2.30 × 10^4 M^−^1s^−^1; in experiment [3] (RNase AECP chimera, kon determined from koff/Kd) it was 3.20 × 10^5 ± 3.45 × 10^4 M^−^1s^−^1. The “decrease in koff relative to WT” value in experiment [2] (H48A vs WT RNase A) was 10 fold and ~ 10 fold; in experiment [3] (RNase AECP vs WT RNase A), 10 fold and ~ 10 fold. Also, the “reduction of binding affinity relative to WT” value in experiment [2] (H48A vs WT RNase A) is given as ~ 12 fold; in experiment [3] (RNase AECP vs WT RNase A), ~ 4 fold.
